The values that follow come from ChEMBL document CHEMBL1127751, “Novel Asp32-replacement tetrapeptide analogues as potent and selective CCK-A agonists” (J Med Chem, 1994).

pIC50: −log10 of the molar value. Starred links: 1 amine or outer side, 2 acyl side, 3 side chain; linkers in the order of their positions; H or OH if unused. Non-standard residues stand in square brackets, D forms with d. Residues, ends and D or L forms follow the SMILES beside them. Groups on a side chain read outwards from the residue. ξ: configuration not given here. *: point of attachment. NMeF = CN[C@@H](Cc1ccccc1)C(=O)O; ξW = NC(Cc1c[nH]c2ccccc12)C(=O)O; NH(2-Me-phenyl) = Cc1ccccc1N*; ξNMeF = CNC(Cc1ccccc1)C(=O)O; β3hP = O=C(O)C[C@@H]1CCCN1; ξF = NC(Cc1ccccc1)C(=O)O; Boc = CC(C)(C)OC(=O)*; CO = O=C([*:1])[*:2]; Sar = CNCC(=O)O

The target in assay [1] is T1, Cholecystokinin receptor type A (Cavia porcellus) (UniProt Q63931).
T1 sequence (whole entry): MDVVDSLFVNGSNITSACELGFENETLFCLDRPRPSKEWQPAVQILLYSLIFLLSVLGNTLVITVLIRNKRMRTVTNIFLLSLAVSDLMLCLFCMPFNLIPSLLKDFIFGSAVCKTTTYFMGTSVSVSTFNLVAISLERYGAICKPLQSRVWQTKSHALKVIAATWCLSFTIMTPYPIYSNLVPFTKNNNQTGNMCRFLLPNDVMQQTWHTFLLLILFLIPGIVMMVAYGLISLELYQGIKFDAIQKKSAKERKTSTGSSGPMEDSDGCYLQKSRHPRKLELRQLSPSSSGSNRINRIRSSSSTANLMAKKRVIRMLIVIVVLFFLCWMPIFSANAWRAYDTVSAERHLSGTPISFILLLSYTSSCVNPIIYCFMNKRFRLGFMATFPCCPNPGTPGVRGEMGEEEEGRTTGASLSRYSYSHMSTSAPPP
In words: Percent response in PI hydrolysis relative to maximal response elicited by CCK-8 in guinea pig at 10e-6 M.

Assay [2] deals with Cholecystokinin receptor type B (Cavia porcellus). In words: Percent inhibition of specific [125I]Bolton-Hunter CCK-8 binding in guinea pig cortex at 10e-6 M.
Assay [3] addresses T2, Cholecystokinin receptor type A (Cavia porcellus, UniProt Q63931).
T2 sequence (Q63931 whole entry): T1 sequence (whole entry)
The experiment in a line: Concentration that inhibited 50% of specific binding of [125I]Bolton-Hunter CCK-8 binding in guinea pig pancreas.

Another assay is filed under the species Rattus norvegicus. The experiment in a line: Dose required to reduce food intake by 50% in rats. Format: functional. In short, it runs like this:
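Rats dosed intraperitoneally in nmol/kg, with 7–8 animals per group in each experiment. Food intake was compared with vehicle controls. The dose reducing intake by 50% was calculated from the dose–response data and reported with an interval.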

By inhibition is commonly meant the percentage by which the read-out fell short of the control. On to `Cc1ccccc1NC(=O)NCCCC[C@H](NC(=O)C(Cc1c[nH]c2ccccc12)NC(=O)OC(C)(C)C)C(=O)N(C)CC(=O)NC(Cc1ccccc1)C(N)=O` (stereo not given in full) (Boc-[ξW]K([CO-NH(2-Me-phenyl)])[Sar][ξF]-NH2), for which, in assay [1], the PI hydrolysis was 24%. The inhibition in assay [2] was found to be 5%.

By pIC50 is commonly meant the IC50 on a negative log10 scale, so that one unit is a factor of ten. The low end stands for a large IC50, the high end for a small IC50. Consider `Cc1ccccc1NC(=O)NCCCC[C@H](NC(=O)C(Cc1c[nH]c2ccccc12)NC(=O)OC(C)(C)C)C(=O)NCCCC(=O)NC(Cc1ccccc1)C(N)=O` (stereo not given in full), for which the negative-log IC50 (pIC50) in assay [3] is 6.13. Moreover, in assay [1], the PI hydrolysis worked out at 9%. The same molecule displayed an inhibition in assay [2] of 11%.

Turning to `Cc1ccccc1NC(=O)NCCCC[C@H](NC(=O)C(Cc1c[nH]c2ccccc12)NC(=O)OC(C)(C)C)C(=O)NCCC(=O)NC(Cc1ccccc1)C(N)=O` (stereo not given in full), the pIC50 in assay [3] is 6.90. Moreover, in assay [1], the PI hydrolysis amounted to 16%.

Take `Cc1ccccc1NC(=O)NCCCC[C@H](NC(=O)C(Cc1c[nH]c2ccccc12)NC(=O)OC(C)(C)C)C(=O)N(C)CCCC(=O)N(C)C(Cc1ccccc1)C(N)=O` (stereo not given in full): in assay [3], the pIC50 is 7.72. This molecule yielded a PI hydrolysis in assay [1] of 64%. In assay [2], this molecule displayed an inhibition of 4%.

For the molecule `Cc1ccccc1NC(=O)NCCCC[C@H](NC(=O)[C@H](Cc1c[nH]c2ccccc12)NC(=O)OC(C)(C)C)C(=O)NCC(=O)N(C)[C@@H](Cc1ccccc1)C(N)=O` (Boc-WK([CO-NH(2-Me-phenyl)])G[NMeF]-NH2), in assay [3], the pIC50 is 6.85.

In assay [3], `Cc1ccccc1NC(=O)NCCCC[C@H](NC(=O)C(Cc1c[nH]c2ccccc12)NC(=O)OC(C)(C)C)C(=O)N(C)CCC(=O)NC(Cc1ccccc1)C(N)=O` (stereo not given in full) gave a pIC50 of 7.21. The same molecule gave a PI hydrolysis in assay [1] of 61%. Also, in assay [2], the inhibition is 14%.

With `Cc1ccccc1NC(=O)NCCCC[C@H](NC(=O)C(Cc1c[nH]c2ccccc12)NC(=O)OC(C)(C)C)C(=O)N1CCC[C@H]1CC(=O)NC(Cc1ccccc1)C(N)=O` (stereo partly drawn) (Boc-[ξW]K([CO-NH(2-Me-phenyl)])[β3hP][ξF]-NH2), in assay [3], the pIC50 was 6.62. In addition, the PI hydrolysis in assay [1] amounted to 68%.

Take `Cc1ccccc1NC(=O)NCCCC[C@H](NC(=O)C(Cc1c[nH]c2ccccc12)NC(=O)OC(C)(C)C)C(=O)NCCCCCC(=O)N(C)C(Cc1ccccc1)C(N)=O` (stereo not given in full): the pIC50 in assay [3] was 5.88. The same molecule returned a PI hydrolysis in assay [1] of 4%.

`Cc1ccccc1NC(=O)NCCCC[C@H](NC(=O)C(Cc1c[nH]c2ccccc12)NC(=O)OC(C)(C)C)C(=O)NCC(=O)N(C)C(Cc1ccccc1)C(N)=O` (stereo not given in full) (Boc-[ξW]K([CO-NH(2-Me-phenyl)])G[ξNMeF]-NH2) yielded a PI hydrolysis in assay [1] of 28%. Moreover, the inhibition in assay [2] was 0%.

In turn, `Cc1ccccc1NC(=O)NCCCC[C@H](NC(=O)C(Cc1c[nH]c2ccccc12)NC(=O)OC(C)(C)C)C(=O)NCCCCC(=O)NC(Cc1ccccc1)C(N)=O` (stereo not given in full) showed a pIC50 in assay [3] of 5.74. The molecule also registered a PI hydrolysis in assay [1] of 2%.

Regarding `Cc1ccccc1NC(=O)NCCCC[C@H](NC(=O)C(Cc1c[nH]c2ccccc12)NC(=O)OC(C)(C)C)C(=O)N(C)CCC(=O)N(C)C(Cc1ccccc1)C(N)=O` (stereo not given in full), the pIC50 in assay [3] was 8.15. In assay [1], this molecule came in with a PI hydrolysis of 36%.

With `Cc1ccccc1NC(=O)NCCCC[C@H](NC(=O)C(Cc1c[nH]c2ccccc12)NC(=O)OC(C)(C)C)C(=O)N(C)CC(=O)N(C)C(Cc1ccccc1)C(N)=O` (stereo not given in full) (Boc-[ξW]K([CO-NH(2-Me-phenyl)])[Sar][ξNMeF]-NH2), the PI hydrolysis in assay [1] is 33%.

With `Cc1ccccc1NC(=O)NCCCC[C@H](NC(=O)C(Cc1c[nH]c2ccccc12)NC(=O)OC(C)(C)C)C(=O)NCC(=O)NC(Cc1ccccc1)C(N)=O` (stereo not given in full) (Boc-[ξW]K([CO-NH(2-Me-phenyl)])G[ξF]-NH2), in assay [1], the PI hydrolysis came to 17%. The same molecule registered an inhibition in assay [2] of 14%.

For the molecule `Cc1ccccc1NC(=O)NCCCC[C@H](NC(=O)C(Cc1c[nH]c2ccccc12)NC(=O)OC(C)(C)C)C(=O)NCCCC(=O)N(C)C(Cc1ccccc1)C(N)=O` (stereo not given in full), the pIC50 in assay [3] was 7.57. For the same molecule, the PI hydrolysis in assay [1] was determined as 67%. In assay [2], this molecule came in with an inhibition of 11%.

As for `Cc1ccccc1NC(=O)NCCCC[C@H](NC(=O)C(Cc1c[nH]c2ccccc12)NC(=O)OC(C)(C)C)C(=O)N(C)CCCC(=O)NC(Cc1ccccc1)C(N)=O` (stereo not given in full), the pIC50 in assay [3] was 6.41. This molecule also yielded a PI hydrolysis in assay [1] of 8%. Besides, the inhibition in assay [2] was 11%.

Take `Cc1ccccc1NC(=O)NCCCC[C@H](NC(=O)C(Cc1c[nH]c2ccccc12)NC(=O)OC(C)(C)C)C(=O)NCCC(=O)N(C)C(Cc1ccccc1)C(N)=O` (stereo not given in full): the pIC50 in assay [3] is 7.57. The PI hydrolysis in assay [1] stood at 47%. In assay [2], this molecule came in with an inhibition of 9%.

In assay [3], `Cc1ccccc1NC(=O)NCCCC[C@H](NC(=O)C(Cc1c[nH]c2ccccc12)NC(=O)OC(C)(C)C)C(=O)NCCCCCC(=O)NC(Cc1ccccc1)C(N)=O` (stereo not given in full) gave a pIC50 of 5.92. This molecule yielded a PI hydrolysis in assay [1] of 5%. Besides, in assay [2], the inhibition was 6%.

The term ED50 denotes the midpoint of the dose-response relation. Low values mean greater potency, high ones weaker potency. `Cc1ccccc1NC(=O)NCCCC[C@H](NC(=O)C(Cc1c[nH]c2ccccc12)NC(=O)OC(C)(C)C)C(=O)N[C@@H]1CC(=O)N([C@@H](Cc2ccccc2)C(N)=O)C1` (stereo not given in full): in assay [3], the pIC50 was 7.80. Moreover, in the assay listed under Rattus norvegicus, it took a dose of 0.03 µmol/kg to reach the 50% effect level (ED50). This molecule came in with a PI hydrolysis in assay [1] of 89%. Moreover, in assay [2], the inhibition was determined as 39%.

In assay [3], `Cc1ccccc1NC(=O)NCCCC[C@H](NC(=O)C(Cc1c[nH]c2ccccc12)NC(=O)OC(C)(C)C)C(=O)N1CCC(=O)N(C(Cc2ccccc2)C(N)=O)CC1` (stereo not given in full) gave a pIC50 of 6.12. The molecule also had a PI hydrolysis in assay [1] of 1%. Moreover, the inhibition in assay [2] is 8%.

Regarding `Cc1ccccc1NC(=O)NCCCC[C@H](NC(=O)[C@H](Cc1c[nH]c2ccccc12)NC(=O)OC(C)(C)C)C(=O)NCC(=O)N[C@@H](Cc1ccccc1)C(N)=O` (Boc-WK([CO-NH(2-Me-phenyl)])GF-NH2), in assay [3], the pIC50 was 6.04.

The molecule `Cc1ccccc1NC(=O)NCCCC[C@H](NC(=O)C(Cc1c[nH]c2ccccc12)NC(=O)OC(C)(C)C)C(=O)NCCCCC(=O)N(C)C(Cc1ccccc1)C(N)=O` (stereo not given in full) had a pIC50 in assay [3] of 5.93. The PI hydrolysis in assay [1] is 7%. This molecule also came in with an inhibition in assay [2] of 7%.

For the molecule `Cc1ccccc1NC(=O)NCCCC[C@H](NC(=O)C(Cc1c[nH]c2ccccc12)NC(=O)OC(C)(C)C)C(=O)N1CCC[C@H]1CC(=O)N(C)C(Cc1ccccc1)C(N)=O` (stereo partly drawn) (Boc-[ξW]K([CO-NH(2-Me-phenyl)])[β3hP][ξNMeF]-NH2), in assay [3], the pIC50 is 7.77. The PI hydrolysis in assay [1] is 92%. Also, the inhibition in assay [2] is 13%.

In assay [3], `Cc1ccccc1NC(=O)NCCCC[C@H](NC(=O)[C@H](Cc1c[nH]c2ccccc12)NC(=O)OC(C)(C)C)C(=O)N(C)CC(=O)N[C@@H](Cc1ccccc1)C(N)=O` (Boc-WK([CO-NH(2-Me-phenyl)])[Sar]F-NH2) had a pIC50 of 6.58.

With `Cc1ccccc1NC(=O)NCCCC[C@H](NC(=O)[C@H](Cc1c[nH]c2ccccc12)NC(=O)OC(C)(C)C)C(=O)N(C)CC(=O)N(C)[C@@H](Cc1ccccc1)C(N)=O` (Boc-WK([CO-NH(2-Me-phenyl)])[Sar][NMeF]-NH2), in assay [3], the pIC50 was 7.08.
